ChEMBL document CHEMBL2169763, “Chiral separation, configurational identification and antihypertensive evaluation of (±)-7,8-dihydroxy-3-methyl-isochromanone-4” (Bioorg Med Chem Lett, 2012)
Active and inactive are the calls of the source. No cut-off for these calls is given here.

Assays:
Rattus norvegicus [1] = assay: Antihypertensive activity in spontaneously hypertensive rat assessed as reduction in mean arterial pressure at 80 mg/kg, po up to 24 hrs; assay type: functional, organism-based; design: dose 80 mg/kg; settings: Artery
Method in brief: (§1)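 Spontaneously hypertensive rats received a single oral dose of 40 or 80 mg/kg. Systolic, diastolic and mean arterial pressure were recorded from 0 to 24 h after dosing, with heart rate monitored in parallel. Data are given as mean ± SEM (n = 8), and significance was tested against the respective control (p < 0.05, p < 0.01).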

Rattus norvegicus [2] = assay: Toxicity in spontaneously hypertensive rat assessed as change in basal heart rate at 50 mg/kg, po measured up to 24 hrs; assay type: organism-based; design: dose 50 mg/kg, route oral; settings: in vivo
Rattus norvegicus [3] = assay: Antihypertensive activity in spontaneously hypertensive rat assessed as reduction in systolic arterial pressure at 80 mg/kg, po measured up to 24 hrs; assay type: functional, organism-based; design: dose 80 mg/kg; settings: Artery; method in brief: as §1
Rattus norvegicus [4] = assay: Antihypertensive activity in spontaneously hypertensive rat assessed as reduction in diastolic arterial pressure at 80 mg/kg, po at 6 hrs; assay type: functional, Artery; design: scale not given: the % may be the effect or the level left; method in brief: as §1
Rattus norvegicus [5] = assay: Antihypertensive activity in spontaneously hypertensive rat assessed as reduction in diastolic arterial pressure at 80 mg/kg, po up to 24 hrs; assay type: functional, organism-based; design: dose 80 mg/kg; settings: Artery; method in brief: as §1
Rattus norvegicus [6] = assay: Antihypertensive activity in spontaneously hypertensive rat assessed as reduction in diastolic arterial pressure at 40 mg/kg, po at 6 hrs; assay type: functional, organism-based; design: dose 40 mg/kg; settings: Artery; method in brief: as §1
Rattus norvegicus [7] = assay: Antihypertensive activity in spontaneously hypertensive rat assessed as reduction in systolic arterial pressure at 40 mg/kg, po measured up to 24 hrs; assay type: functional, organism-based; design: dose 40 mg/kg; settings: Artery; method in brief: as §1

Row | SMILES | Activity (Rattus norvegicus [1]) | Activity (Rattus norvegicus [2]) | Activity (Rattus norvegicus [3]) | Activity (Rattus norvegicus [4]) | Activity (Rattus norvegicus [5]) | Activity (Rattus norvegicus [6]) | Activity (Rattus norvegicus [7])
1 | C[C@H]1OCc2c(ccc(O)c2O)C1=O | Active | Non-toxic | Active | 30% | Active | – | –
2 | CC1OCc2c(ccc(O)c2O)C1=O (racemic) | Active | Non-toxic | Active | – | Active | – | –
3 | C[C@@H]1OCc2c(ccc(O)c2O)C1=O | Active | Non-toxic | Active | – | Active | – | –
4 | C[C@H](CS)C(=O)N1CCC[C@H]1C(=O)O | – | – | – | – | – | Active | Active
